Experimental data: ChEMBL document CHEMBL1909613, “Synthesis and biological activity of new bispyridinium salts of 4,4'-bispyridyl-5,5'-perfluoroalkyl-2,2'-bisoxazoles” (Eur J Med Chem, 2011)
pIC50: −log10 of the molar value.

How the values were obtained:
[1] = test system: HT-29; test: Cytotoxicity against human HT-29 cells after 72 hrs by MTT assay; format: functional, cell-based
Method in brief: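 HT-29 cells grown in DMEM with 10% FBS at 37 °C, 95% humidity, 5% CO2. Seeded and held 24 h, then exposed to increasing concentrations in fresh medium for 72 h, quadruplicate wells per concentration. Viability by MTT absorbance at 595 nm. IC50 from a plot of log OD versus log drug concentration.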

[2] = molecular target: Choline kinase alpha (Homo sapiens, UniProt P35790); test: Inhibition of recombinant human Choline kinase alpha using [methyl-14C]choline chloride as substrate after 30 mins by autoradiography
Choline kinase alpha, sequence (P35790 whole entry): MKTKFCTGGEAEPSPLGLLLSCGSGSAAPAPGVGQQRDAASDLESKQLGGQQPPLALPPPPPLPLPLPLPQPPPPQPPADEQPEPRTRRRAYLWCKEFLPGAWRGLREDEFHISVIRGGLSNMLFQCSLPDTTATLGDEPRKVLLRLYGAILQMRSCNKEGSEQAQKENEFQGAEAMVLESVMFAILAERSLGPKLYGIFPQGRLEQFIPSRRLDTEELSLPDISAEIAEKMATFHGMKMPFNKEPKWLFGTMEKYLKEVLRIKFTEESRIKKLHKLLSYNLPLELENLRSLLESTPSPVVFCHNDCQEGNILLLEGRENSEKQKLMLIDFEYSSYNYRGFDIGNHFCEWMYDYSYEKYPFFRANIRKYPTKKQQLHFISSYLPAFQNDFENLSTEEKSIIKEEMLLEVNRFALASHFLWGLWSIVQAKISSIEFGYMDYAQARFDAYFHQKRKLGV
Method in brief: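 Extracts from cells expressing recombinant human ChoK were incubated 30 min at 37 °C in 100 mM Tris pH 8, 10 mM MgCl2, 10 mM ATP and [methyl-14C]choline chloride. Reaction stopped on ice with 500 mM EDTA. Choline and phosphocholine were separated by silica TLC (0.9% NaCl:methanol:ammonium hydroxide 50:70:5) and quantified by electronic autoradiography. IC50 came from a Hill-equation least-squares fit of PCho/(PCho+Cho) versus inhibitor concentration.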

OCC[n+]1ccc(-c2nc(-c3ccc(-c4ccc(-c5nc(-c6cc[n+](CCO)cc6)c(C(F)(F)F)o5)cc4)cc3)oc2C(F)(F)F)cc1 [listing 1 of 2 here]
pIC50 ([1]; Homo sapiens, HT-29, 72 h): 5.82 | pIC50 [2]: 4.62

OCC[n+]1ccc(-c2nc(-c3ccc(C(c4ccc(-c5nc(-c6cc[n+](CCO)cc6)c(C(F)(F)C(F)(F)C(F)(F)F)o5)cc4)(C(F)(F)F)C(F)(F)F)cc3)oc2C(F)(F)C(F)(F)C(F)(F)F)cc1
pIC50 ([1]; Homo sapiens, HT-29, 72 h): 5.20 | pIC50 [2]: 4.87

CN(C)C(=O)C[n+]1ccc(-c2nc(-c3ccc(-c4ccc(-c5nc(-c6cc[n+](CC(=O)N(C)C)cc6)c(C(F)(F)C(F)(F)C(F)(F)F)o5)cc4)cc3)oc2C(F)(F)C(F)(F)C(F)(F)F)cc1
pIC50 ([1]; Homo sapiens, HT-29, 72 h): 5.60 | pIC50 [2]: 5.37

CN(C)C(=O)C[n+]1ccc(-c2nc(-c3ccc(C(c4ccc(-c5nc(-c6cc[n+](CC(=O)N(C)C)cc6)c(C(F)(F)F)o5)cc4)(C(F)(F)F)C(F)(F)F)cc3)oc2C(F)(F)F)cc1
pIC50 ([1]; Homo sapiens, HT-29, 72 h): < 4.70 | pIC50 [2]: 5.21

CN(C)C(=O)C[n+]1ccc(-c2nc(-c3ccc(-c4nc(-c5cc[n+](CC(=O)N(C)C)cc5)c(C(F)(F)C(F)(F)F)o4)cc3)oc2C(F)(F)C(F)(F)F)cc1
pIC50 ([1]; Homo sapiens, HT-29, 72 h): < 4.30 | pIC50 [2]: 4.82

FC(F)(F)c1oc(-c2ccc(C(c3ccc(-c4nc(-c5cc[n+](CCCl)cc5)c(C(F)(F)F)o4)cc3)(C(F)(F)F)C(F)(F)F)cc2)nc1-c1cc[n+](CCCl)cc1
pIC50 ([1]; Homo sapiens, HT-29, 72 h): 4.86 | pIC50 [2]: 4.90

OCC[n+]1ccc(-c2nc(-c3ccc(-c4ccc(-c5nc(-c6cc[n+](CCO)cc6)c(C(F)(F)C(F)(F)F)o5)cc4)cc3)oc2C(F)(F)C(F)(F)F)cc1
pIC50 ([1]; Homo sapiens, HT-29, 72 h): 6.08 | pIC50 [2]: 5.02

FC(F)(F)C(F)(F)c1oc(-c2ccc(C(c3ccc(-c4nc(-c5cc[n+](CCCl)cc5)c(C(F)(F)C(F)(F)F)o4)cc3)(C(F)(F)F)C(F)(F)F)cc2)nc1-c1cc[n+](CCCl)cc1
pIC50 ([1]; Homo sapiens, HT-29, 72 h): 5.03 | pIC50 [2]: 4.85

OCC[n+]1ccc(-c2nc(-c3ccc(C(c4ccc(-c5nc(-c6cc[n+](CCO)cc6)c(C(F)(F)C(F)(F)F)o5)cc4)(C(F)(F)F)C(F)(F)F)cc3)oc2C(F)(F)C(F)(F)F)cc1 [listing 1 of 2 here]
pIC50 ([1]; Homo sapiens, HT-29, 72 h): 5.22 | pIC50 [2]: 5.36

CN(C)C(=O)C[n+]1ccc(-c2nc(-c3ccc(-c4ccc(-c5nc(-c6cc[n+](CC(=O)N(C)C)cc6)c(C(F)(F)F)o5)cc4)cc3)oc2C(F)(F)F)cc1
pIC50 ([1]; Homo sapiens, HT-29, 72 h): 5.40 | pIC50 [2]: 6.52

OCC[n+]1ccc(-c2nc(-c3ccc(C(c4ccc(-c5nc(-c6cc[n+](CCO)cc6)c(C(F)(F)C(F)(F)F)o5)cc4)(C(F)(F)F)C(F)(F)F)cc3)oc2C(F)(F)C(F)(F)F)cc1 [listing 2 of 2 here]
pIC50 ([1]; ht-29): 5.11 | pIC50 [2]: 5.38

FC(F)(F)C(F)(F)C(F)(F)c1oc(-c2ccc(C(c3ccc(-c4nc(-c5cc[n+](CCCl)cc5)c(C(F)(F)C(F)(F)C(F)(F)F)o4)cc3)(C(F)(F)F)C(F)(F)F)cc2)nc1-c1cc[n+](CCCl)cc1
pIC50 ([1]; Homo sapiens, HT-29, 72 h): 4.81 | pIC50 [2]: 4.94

CN(C)C(=O)C[n+]1ccc(-c2nc(-c3ccc(-c4ccc(-c5nc(-c6cc[n+](CC(=O)N(C)C)cc6)c(C(F)(F)C(F)(F)F)o5)cc4)cc3)oc2C(F)(F)C(F)(F)F)cc1
pIC50 ([1]; ht-29): 5.26 | pIC50 [2]: 5.70

CN(C)C(=O)C[n+]1ccc(-c2nc(-c3ccc(-c4nc(-c5cc[n+](CC(=O)N(C)C)cc5)c(C(F)(F)F)o4)cc3)oc2C(F)(F)F)cc1
pIC50 ([1]; Homo sapiens, HT-29, 72 h): < 4.30 | pIC50 [2]: 5.87

OCC[n+]1ccc(-c2nc(-c3ccc(-c4ccc(-c5nc(-c6cc[n+](CCO)cc6)c(C(F)(F)F)o5)cc4)cc3)oc2C(F)(F)F)cc1 [listing 2 of 2 here]
pIC50 ([1]; ht-29): 5.73 | pIC50 [2]: < 4.70

OCC[n+]1ccc(-c2nc(-c3ccc(-c4ccc(-c5nc(-c6cc[n+](CCO)cc6)c(C(F)(F)C(F)(F)C(F)(F)F)o5)cc4)cc3)oc2C(F)(F)C(F)(F)C(F)(F)F)cc1
pIC50 ([1]; Homo sapiens, HT-29, 72 h): 5.65 | pIC50 [2]: 4.76
